# Screens: PubChem BioAssay, several laboratories
# The full list was thinned out, with hits kept by preference.
# XBP1 UPR activ – activators of adaptive arm of unfolded protein response (XBP1) | 330,000 compounds, 0.33% hits | AID 463104 | activation, % at 20 µM | CHO-XBP1 luciferase reporter, IRE1-XBP1 UPR activation, luminescence; percent of tunicamycin response, DMSO as zero;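 active = versus positive control, 20 µM dose yields 30% or more activation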;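 also: 100% = tunicamycin at 10 µg/mL and 0% = DMSO only wells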
#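 Material: CHO cell line with stable XBP1 luciferase reporter; buffer or medium: F12 medium containing 10% fetal bovine serum; compound: single point, 20 µM final compound, 1% DMSO; incubation: 6 h treatment, 37 °C; measured by: glow luminescence from Steady-Glo reagent; evaluation: activation, % of tunicamycin; control set: tunicamycin high, DMSO low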
# UPR CHOP act – apoptotic UPR (CHOP) activation; CHO-CHOP luciferase reporter, luminescence; percent of tunicamycin response over DMSO baseline; activation, % at 10 µM; 330,000 compounds, 0.34% hits; AID 449763;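 active = at 10 µM dose, activation of 40% or more, normalized to positive control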;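 also: 100% = tunicamycin at 10 µg/mL and 0% = DMSO alone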
#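 Test system: CHO CHOP reporter cells. Input: 500 CHO-CHOP cells per well. Medium: F12 with 10% FBS. Technique: luciferase luminescence. Measure: percent activation relative to tunicamycin control. Dosing: 10 µM compound, 0.5% DMSO. Timing: 16-18 h cell attachment, then 6 h compound exposure, 37 °C.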
# iPSC survival up – increases survival of single human iPS cells; hiPSC single-cell survival, ATPlite luminescence; 100% = ROCK inhibitor wells, 0% = DMSO; survival enhancement, % at 20 µM; 360,000 compounds, 0.044% hits; in the data active = survival enhancement above about 18%;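 also: cells exposed to compounds for 16 hours before the ATP read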
# H9c2 protect – myocardial damage modulation in H9c2 cells; H9c2 cardiomyocytes, H2O2 injury protection, ATPLite, 2 h; protection from H2O2 cell death, % at 20 µM; 360,000 compounds, 0.63% hits;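 active = compounds giving at least 50% protection of heart cells from peroxide-induced death in the single-dose screen, raw or plate-pattern-corrected value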;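 also: 0% = DMSO wells with peroxide and 100% = DMSO wells without peroxide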
# CHOP inhibitor – inhibitors of CHOP induction in ER stress response. CHO-K1 CHOP-promoter luciferase, tunicamycin-induced, 15-18 h. inhibition, % at 10 µM. 220,000 compounds, 3.8% hits. AID 2732;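 active = compounds that reduced the stress-induced luciferase reporter signal by more than about 70% of percent inhibition, limit read from the data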;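 also: 0% = tunicamycin plus vehicle and 100% = wells without tunicamycin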
# Starred values were filed as active, the others as inactive; . = no result shown.
SMILES,XBP1 UPR activ,UPR CHOP act,iPSC survival up,H9c2 protect,CHOP inhibitor
O=C(Nc1nnc(-c2ccc3c(c2)OCCO3)o1)c1ccc(Cc2ccccc2)cc1,-1,-2,0,44,97*
O=C(Nc1ccccc1N1CCOCC1)c1cc(-c2ccco2)nc2ccccc12,6,-1,7,8,31
Cc1ccc(S(=O)(=O)ON2C(=O)c3ccccc3C2=O)c(C)c1,.,.,-2,-9,94*
Cc1ccc(C2=Nc3ccccc3N=C(C(Cl)Cl)C2)cc1,-6,-4,-5,-23,84*
COc1ccc(/C=N/NC(=O)c2cccnc2)cc1CSc1nc2ccccc2s1,19,1,0,58*,22
COc1ccccc1CCNCc1ccc(OC)c(OCc2ccccc2)c1,0,2,-2,-15,82*
CCOC(=O)c1ccc(NC(=O)Nc2nncs2)cc1,.,.,-3,-8,.
Cc1[nH]n(-c2ccccc2)c(=O)c1/C=N/NC(=O)C(C)C,8,38,-1,8,76*
CC1(C)C(C=C(Cl)Cl)C1C(=O)N1CCN(c2ccccc2)CC1 (stereo not given),-2,1,0,-5,78*
NC(=O)c1ccc(N2CCN(c3ncc(C(F)(F)F)cc3Cl)CC2)cc1,0,0,0,-4,10
CCOC(=O)c1c(-c2ccccc2)oc2ccc(O)cc12,1,0,0,-11,.
Cc1[nH]c2ccccc2c1C(O)CN1CCN(c2cccc(C(F)(F)F)c2)CC1 (stereo not given),-4,0,-1,-20,74*
CCOC(=O)CSc1nc2ccccc2c(=O)[nH]1,-4,0,-1,58*,30
CC(C)=CCC/C(C)=C/C=N/NC(=O)c1cccc([N+](=O)[O-])c1,-4,-1,5,1,89*
O=S1(=O)N[C@H](Cc2ccccc2)COc2cccc(N3CCN(Cc4ccccc4F)CC3)c21,.,.,-1,.,.
O=C(CN1C(=O)C(=O)N(C2CCCC2)C1=O)Nc1ccc(OC(F)F)cc1,1,-3,1,10,.
Cc1ccc(NC(=O)CN2CCCCCC2)c(Br)c1,.,.,-1,-6,75*
CCN(CC)S(=O)(=O)c1cccc(NC(=O)COC(=O)c2cc(C)oc2C)c1,-3,5,0,-19,72*
CC(=O)Nc1cccc(NC(=O)CSc2ccc(-c3ccccn3)nn2)c1,-2,2,0,67*,37
CCCn1c(N/N=C\C=C\c2ccccc2)nc2c1c(=O)[nH]c(=O)n2C,4,0,1,13,93*
Cc1ccc(CNC(=O)CSc2nc(=O)n3ccc(C)cc3n2)cc1,.,.,0,2,.
CN1CCN(c2cc(-c3cc(O)c4ncccc4c3)ccn2)CC1,-1,0,-2,44,.
O=c1cc(CN2CCN(c3ccc(Cl)c(Cl)c3)CC2)c2ccccc2o1,.,.,2,-5,.
CCCCNC(=O)C1CCC(CNc2nc(=S)[nH]c3ccccc23)CC1 (stereo not given),0,3,0,-1,23
CC(=O)SC1CC2=CC(=O)CC[C@]2(C)C2CC[C@@]3(C)C(CC[C@@]34CCC(=O)O4)C12 (stereo not given in full),.,.,.,.,3
SMILES,XBP1 UPR activ,UPR CHOP act,iPSC survival up,H9c2 protect,CHOP inhibitor
Cc1nn(Cc2c(F)c(F)c(F)c(F)c2F)c(C)c1NC(=O)c1ccc(COc2ccc(Cl)cc2Cl)o1,1,4,5,-5,70*
CCCCCC(=O)N1C[C@H](n2cc(C3CC3)nn2)[C@@H](O)C[C@@H]1c1ccc(Cl)cc1,.,.,-1,-3,.
COC(=O)c1sccc1NC(=O)Nc1cccc(Cl)c1Cl,3,0,0,-6,84*
CSc1nnc(NC(=O)c2cc3ccccc3oc2=O)s1,5,6,2,55*,-29
CCOc1ccc(/C=N/NC(=O)NC23CC4CC(CC(C4)C2)C3)cc1O,7,2,0,6,.
COc1ccc2[nH]c(C)c(CCN(Cc3cccs3)C(=S)Nc3ccc(F)cc3)c2c1,-4,-1,-2,-2,78*
COc1ccc2[nH]c(=O)c(CN(Cc3ccco3)Cc3nnnn3Cc3ccccc3)cc2c1,-1,20,1,66*,25
COc1ccc(-c2nc3ccccc3c(=O)n2O)cc1,-1,0,-1,7,.
COc1cccc(OC)c1Nc1nc(C)nc2c1nnn2Cc1ccccc1Cl,-2,0,1,-2,27
CCCCCc1cc(=O)oc2c(C(CCN3CCCC(C)C3)c3ccc4c(c3)OCO4)c(OC)cc(OC)c12 (stereo not given),0,16,-4,-13,77*
Cc1cccc(NC(=O)Cn2cnc3c(oc4nc5c(cc43)COC(C)(C)C5)c2=O)c1,1,1,6,5,-10
Cc1[nH]c2ccccc2c1N=Nc1ccc(F)cc1,5,4,0,-34,90*
COC(CN(C(=O)CCl)C(C(=O)NC1CCCCC1)c1ccc(Cl)cc1)OC (stereo not given),0,0,-1,-5,-109
COc1ccc(NC(=O)c2c(NC(=O)CNCc3ccco3)sc3c2CCC3)c(OC)c1,-3,1,-3,29,71*
O=C(Nc1cccc(S(=O)(=O)N2CCOCC2)c1)c1cn(-c2ccccc2)nc1-c1ccc(F)cc1,-1,8,1,15,72*
O=C(N/N=C/c1cccc(O)c1)NC1CCCCC1,0,4,0,0,-1
COc1ccc2c(c1)-c1c(sn(-c3ccc(OC)c(OC)c3)c1=S)C(C)(C)N2,3,3,-1,6,80*
C[C@H](CO)N1C[C@H](C)[C@@H](CN(C)S(=O)(=O)c2cccc(C#N)c2)OCc2cn(nn2)CCCC1=O,.,.,-1,5,.
O=C(Cc1ccccc1)Nc1nc(-c2ccc(F)c(F)c2)cs1,5,2,0,5,.
CCc1sc(C(=O)Nc2cccnc2)cc1Br,-1,7,0,2,.
COc1ccc(S(=O)(=O)N2CCC(C(=O)N[C@@H](C)C(=O)NCc3ccccn3)CC2)cc1,.,.,-2,-2,.
CC(=O)Nc1cccc(-c2cc(NC=O)c3ncc(-c4cccc(C(C)=O)c4)n3c2)c1,.,.,-4,71*,.
COc1ccc(C2C3=C(CC(C)(C)CC3=O)Oc3ncn(CC(C)C)c(=N)c32)cc1 (stereo not given),-2,0,-1,22,6
CN(C)C(=O)C1C2NC(=S)N(c3cccc(Cl)c3)C1(C)Oc1ccc(Cl)cc12 (stereo not given),-3,0,0,56*,-2
Cc1ccn(CC(=O)N/N=C/c2cc([N+](=O)[O-])ccc2O)n1,-1,0,-1,67*,40
CC1(C(=O)O)CCCN(C(=O)c2ccc(OC(F)F)cc2)C1 (stereo not given),.,.,0,17,.
CC(=O)Nc1ccc(C(=O)NNC(=O)C2C3CCCCC32)cc1 (stereo not given),-2,-1,0,0,.
Cc1cccc2cc(CN(Cc3ccc(F)cc3)C(=O)N(C)C)c3nnnn3c12,-3,-1,1,11,90*
